Assay results from ChEMBL document CHEMBL4138078, “Structure-based virtual screening and optimization of modulators targeting Hsp90-Cdc37 interaction” (Eur J Med Chem, 2017).
Active and inactive are the calls of the source. The rule behind the calls is not given here.

How the values were obtained:
[1] = Inhibition of full length His-tagged HSP90/GST-tagged Cdc37 (unknown origin) interaction after 1 hr by HTRF assay; set-up: species or system Homo sapiens
Procedure, shortened: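 Final 250 nM each of His-Hsp90 (full length) and GST-Cdc37 M in PBS with extra 400 mM KF, pH 7.4. Compound added (300 μM to 1.23 μM, three-fold steps), 1 h at 37 °C. Anti-GST-cryptate and anti-6His-XL665 added, 0.5 h at 37 °C. TR-FRET read at ex 320 nm, em 665/620 nm, ratio ×10000. No-compound and reagent-only controls included.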

Homo sapiens [2] = species: Homo sapiens; test: Inhibition of HSP90/Cdc37 protein-protein interaction in human SKBR3 cells assessed as decrease in CDK4 level after 24 hrs by Western blot analysis; type: cell-based
Procedure, shortened: (§1)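 SKBR-3 cells treated with compound at 1, 10 and 50 μM for 24 h. After a PBS rinse and trypsinisation, cells lysed in Tris-HCl pH 7.5 buffer with NaCl, EDTA, NP-40, PMSF, NaF and DTT; lysate spun 12000 rpm, 10 min, 4 °C. Protein by BCA, equal loads on SDS-PAGE. Probed for Hsp90, Akt, Cdk4, β-actin; DyLight 800 secondary, infrared imaging.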

MCF7 [3] = test: Antiproliferative activity against human MCF7 cells after 72 hrs by MTT assay; type: functional, cell-based; conditions: MCF7, 72 h
Procedure, shortened: (§2)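 Cells seeded at 10000/well and left 24 h, then exposed to compounds in DMSO (200 μM down to 0.823 μM, three-fold steps) for 72 h at 37 °C. Viability was read by MTT (5 mg/mL in PBS) with formazan dissolved in DMSO, OD at 490 nm. IC50 was taken from parallel experiments as mean ± SD. Media: MCF-7 in MEM, SKBR-3 in RPMI-1640, A549 in F12K, each with 10% FCS.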

Homo sapiens [4] = species: Homo sapiens; test: Inhibition of full length His-tagged HSP90/GST-tagged Cdc37 (unknown origin) interaction at 100 uM after 1 hr by HTRF assay relative to control
Procedure, shortened: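 HTRF assay using His-tagged full-length Hsp90 and GST-tagged Cdc37 M, each 250 nM final, in PBS with an extra 400 mM KF, pH 7.4. Compound incubated 1 h at 37 °C. Anti-GST-Cryptate and anti-6His-XL665 then added, 0.5 h at 37 °C. Ex 320 nm; ratio = (665/620 nm) × 10000. No-compound negative control and reagent-only blank.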

A549 [5] = test: Antiproliferative activity against human A549 cells after 72 hrs by MTT assay; type: functional, cell-based; conditions: A549, 72 h; procedure, shortened: as §2
Homo sapiens [6] = species: Homo sapiens; test: Inhibition of N-terminal GST-tagged HSP90/Cdc37 (unknown origin) interaction expressed in Escherichia coli preincubated with Cdc37 for 1 hr followed by addition to HSP90 by GST-pull down assay
Procedure, shortened: (§3)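 Pull-down with 10 μg GST-Hsp90 N-terminal domain immobilised as bait on glutathione resin spin columns. Compound incubated with Cdc37 for 1 h at 37 °C, then added to the columns. Loading buffer 25 mM Tris, 0.15 M NaCl, pH 7.2; elution with extra 10 mM reduced glutathione; spins 1 min at 1,000 × g, 4 °C. Eluate analysed by SDS-PAGE and anti-GST/anti-His western blot.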

Heat shock protein HSP90 = Heat shock protein HSP90 (Homo sapiens, UniProt P07900+P08238); test: Binding affinity to N-terminal GST-tagged HSP90 (unknown origin) expressed in Escherichia coli by biolayer interferometry analysis
SK-BR-3 [7] = test: Effect on HSP90 level in human SKBR3 cells at 1 to 50 uM after 24 hrs by Western blot analysis; type: functional, cell-based; procedure, shortened: as §1
SK-BR-3 [8] = test: Antiproliferative activity against human SKBR3 cells after 72 hrs by MTT assay; type: functional, cell-based; conditions: SK-BR-3, 72 h; procedure, shortened: as §2
Homo sapiens [9] = species: Homo sapiens; test: Inhibition of HSP90/Cdc37 protein-protein interaction in human SKBR3 cells assessed as decrease in Akt level after 24 hrs by Western blot analysis; type: cell-based; procedure, shortened: as §1
Homo sapiens [10] = species: Homo sapiens; test: Inhibition of N-terminal GST-tagged HSP90/Cdc37 (unknown origin) interaction expressed in Escherichia coli at 20 uM preincubated with Cdc37 for 1 hr followed by addition to HSP90 by GST-pull down assay; procedure, shortened: as §3
SK-BR-3 [11] = test: Antiproliferative activity against human SKBR3 cells at 10 uM after 72 hrs by MTT assay relative to control; type: functional
A549 [12] = test: Antiproliferative activity against human A549 cells at 10 uM after 72 hrs by MTT assay relative to control; type: functional
Homo sapiens [13] = species: Homo sapiens; test: Inhibition of full length His-tagged HSP90/GST-tagged Cdc37 (unknown origin) interaction at 10 uM after 1 hr by HTRF assay relative to control
MCF7 [14] = test: Antiproliferative activity against human MCF7 cells at 10 uM after 72 hrs by MTT assay relative to control; type: functional

SMILES | IC50 [1] | inhibition (Homo sapiens [2]) | IC50 (MCF7 [3]) | inhibition (Homo sapiens [4]) | IC50 (A549 [5]) | inhibition (Homo sapiens [6]) | Kd (Heat shock protein HSP90) | Activity (SK-BR-3 [7]) | IC50 (SK-BR-3 [8]) | inhibition (Homo sapiens [9]) | inhibition (Homo sapiens [10]) | Activity (SK-BR-3 [11]) | Activity (A549 [12]) | inhibition (Homo sapiens [13]) | Activity (MCF7 [14])
Cn1nccc1NS(=O)(=O)c1ccc(NC(=O)CCC(=O)Nc2ccc(S(=O)(=O)Nc3ccnn3C)cc2)cc1 | 27 to 27.4 µM | Dose-dependent effect | 26.4 µM | 79.4% | 38.4 µM | Dose-dependent effect | 40 to 40.4 µM | inactive | 14.7 µM | Dose-dependent effect |  |  |  |  | 
CC1=C(O)C(=O)C=C2C1=CC=C1[C@@]2(C)CC[C@@]2(C)[C@@H]3C[C@](C)(C(=O)O)CC[C@]3(C)CC[C@]12C [CELASTROL] |  | Dose-dependent effect |  | 92.3% |  |  |  | inactive |  | Dose-dependent effect | Active | 97.62% | 95.43% | 79.3% | 98.62%
